Measurements reported in ChEMBL document CHEMBL1124567, “2,4-Diamino-5-benzylpyrimidines and analogues as antibacterial agents. 11. Quinolylmethyl analogues with basic substituents conveying specificity” (J Med Chem, 1989).
Converted amounts (≈) assume the structure as drawn.

How the values were obtained:
[1] = Dissociation constant of compound at 25 degree C; type: physicochemical
Enterococcus faecalis = assay: Comparative in vitro antibacterial activity of compound with trimethoprim against Streptococcus faecalis CN478; type: functional
In short: (§1)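 Activity is expressed relative to trimethoprim as the reference, with values above 1 meaning lower activity than the reference. Dilutions were threefold (1:3), and a difference of ± one dilution was not treated as significant.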

Proteus vulgaris = assay: Comparative in vitro antibacterial activity of compound with trimethoprim against Proteus vulgaris CN329; type: functional; in short: as §1
[2] = Comparative in vitro antibacterial activity of compound with trimethoprim against Salmonella typhi CN512; type: functional, salmonella typhosa
In short: (§2)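 In vitro activity given as a ratio to trimethoprim, which is tested alongside; values above 1 mean lower activity than trimethoprim. Compounds were tested in serial 1:3 dilutions, and a difference of ±one dilution is treated as not significant.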

Klebsiella aerogenes = assay: Comparative in vitro antibacterial activity of compound with trimethoprim against Enterobacter aerogenes 2200/86; type: functional; in short: as §1
Klebsiella pneumoniae = assay: Comparative in vitro antibacterial activity of compound with trimethoprim against Klebsiella pneumoniae CN3632; type: functional; in short: as §1
Salmonella typhimurium = assay: Comparative in vitro antibacterial activity of compound with trimethoprim against Salmonella Typhimurium S 8587; type: functional, Salmonella enterica subsp. enterica serovar Typhimurium; settings: Salmonella enterica; in short: as §1
Escherichia coli = assay: Comparative in vitro antibacterial activity of compound with trimethoprim against Escherichia coli CN314; type: functional; in short: as §1
[3] = system: Mycolicibacterium smegmatis; assay: Comparative in vitro antibacterial activity of compound with trimethoprim against Mycobacterium smegmatis S 3254; type: functional; in short: as §1
Streptococcus agalactiae = assay: Comparative in vitro antibacterial activity of compound with trimethoprim against Streptococcus agalactiae CN1143; type: functional; in short: as §1
Vibrio cholerae = assay: Comparative in vitro antibacterial activity of compound with trimethoprim against Vibrio cholerae ATCC 14035; type: functional; in short: as §2
Shigella flexneri = assay: Comparative in vitro antibacterial activity of compound with trimethoprim against Shigella flexneri CN6007; type: functional; in short: as §1
Proteus mirabilis = assay: Comparative in vitro antibacterial activity of compound with trimethoprim against Proteus mirabilis S2409; type: functional; in short: as §1
Streptococcus pyogenes = assay: Comparative in vitro antibacterial activity of compound with trimethoprim against Streptococcus pyogenes CN10; type: functional; in short: as §1
Serratia marcescens = assay: Comparative in vitro antibacterial activity of compound with trimethoprim against Serratia marcescens CN2398; type: functional; in short: as §1
Pasteurella multocida = assay: Comparative in vitro antibacterial activity of compound with trimethoprim against Pasteurella multocida ATCC 6587; type: functional; in short: as §1
Staphylococcus aureus = assay: Comparative in vitro antibacterial activity of compound with trimethoprim against Staphylococcus aureus CN491; type: functional; in short: as §1
Citrobacter freundii = assay: Comparative in vitro antibacterial activity of compound with trimethoprim against Citrobacter freundii 2200/77; type: functional; in short: as §1
[4] = system: Bordetella bronchiseptica; assay: Comparative in vitro antibacterial activity of compound with trimethoprim against Bordetella bronchiseptica CN385; type: functional; in short: as §1
Dihydrofolate reductase = biological target: T1, Dihydrofolate reductase (Rattus norvegicus, UniProt Q920D2); assay: Inhibitory activity against Dihydrofolate reductase in rat liver; type: tissue-based; settings: read-out: I50
T1 sequence (Q920D2 whole entry): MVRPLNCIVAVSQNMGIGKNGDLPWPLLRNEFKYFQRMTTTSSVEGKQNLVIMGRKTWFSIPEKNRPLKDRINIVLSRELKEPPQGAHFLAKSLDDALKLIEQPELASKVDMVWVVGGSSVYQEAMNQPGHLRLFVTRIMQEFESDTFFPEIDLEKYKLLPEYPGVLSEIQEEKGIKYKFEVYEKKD

[5] = Dissociation constent of compound at 20 degree C; type: ADME

SMILES	pKa [1]	MIC (Enterococcus faecalis)	MIC (Proteus vulgaris)	MIC [2]	MIC (Klebsiella aerogenes)	MIC (Klebsiella pneumoniae)	MIC (Salmonella typhimurium)	MIC (Escherichia coli)	MIC [3]	MIC (Streptococcus agalactiae)	MIC (Vibrio cholerae)	MIC (Shigella flexneri)	MIC (Proteus mirabilis)	MIC (Streptococcus pyogenes)	MIC (Serratia marcescens)	MIC (Pasteurella multocida)	MIC (Staphylococcus aureus)	MIC (Citrobacter freundii)	MIC [4]	IC50 (Dihydrofolate reductase)	further results
COc1ccc2ccccc2n1	3.16																				
Cc1cc(N(C)C)nc2ccc(Cc3cnc(N)nc3N)cc12		3 µg/mL (≈ 9.73 µM)	3 µg/mL (≈ 9.73 µM)	10 µg/mL (≈ 32.4 µM)	3 µg/mL (≈ 9.73 µM)	10 µg/mL (≈ 32.4 µM)	10 µg/mL (≈ 32.4 µM)	3 µg/mL (≈ 9.73 µM)	1 µg/mL (≈ 3.24 µM)	10 µg/mL (≈ 32.4 µM)	1 µg/mL (≈ 3.24 µM)	10 µg/mL (≈ 32.4 µM)	3 µg/mL (≈ 9.73 µM)	10 µg/mL (≈ 32.4 µM)	3 µg/mL (≈ 9.73 µM)	1 µg/mL (≈ 3.24 µM)	3 µg/mL (≈ 9.73 µM)	10 µg/mL (≈ 32.4 µM)	10 µg/mL (≈ 32.4 µM)		
COc1cc(C)c2ccc(Cc3cnc(N)nc3N)cc2n1		3 µg/mL (≈ 10.2 µM)	30 µg/mL (≈ 102 µM)	1000 µg/mL (≈ 3390 µM)	300 µg/mL (≈ 1020 µM)	100 µg/mL (≈ 339 µM)	100 µg/mL (≈ 339 µM)	300 µg/mL (≈ 1020 µM)	3 µg/mL (≈ 10.2 µM)	3 µg/mL (≈ 10.2 µM)	3 µg/mL (≈ 10.2 µM)	300 µg/mL (≈ 1020 µM)	30 µg/mL (≈ 102 µM)	3 µg/mL (≈ 10.2 µM)	> 100 µg/mL	10 µg/mL (≈ 33.9 µM)	10 µg/mL (≈ 33.9 µM)	100 µg/mL (≈ 339 µM)	> 100 µg/mL	4.5 µM	
CCCCCc1cc(OC)c2cc(Cc3cnc(N)nc3N)cc(OC)c2n1		1 µg/mL (≈ 2.62 µM)	100 µg/mL (≈ 262 µM)	30 µg/mL (≈ 78.6 µM)	10 µg/mL (≈ 26.2 µM)	30 µg/mL (≈ 78.6 µM)	30 µg/mL (≈ 78.6 µM)	10 µg/mL (≈ 26.2 µM)	10 µg/mL (≈ 26.2 µM)	0.3 µg/mL (≈ 0.786 µM)	3 µg/mL (≈ 7.86 µM)	30 µg/mL (≈ 78.6 µM)	30 µg/mL (≈ 78.6 µM)	3 µg/mL (≈ 7.86 µM)	30 µg/mL (≈ 78.6 µM)	10 µg/mL (≈ 26.2 µM)	0.3 µg/mL (≈ 0.786 µM)	10 µg/mL (≈ 26.2 µM)	10 µg/mL (≈ 26.2 µM)		
COc1cccc2cccnc12	4.99																				
Cc1cc(N2CCOCC2)nc2c(C)cc(Br)cc12	6.37																				
COc1cc(C)nc2c(OC)cc(Br)cc12	6.39																				
Cc1cc(N2CCOCC2)nc2c(C)cc(Cc3cnc(N)nc3N)cc12		0.3 µg/mL (≈ 0.823 µM)	100 µg/mL (≈ 274 µM)	30 µg/mL (≈ 82.3 µM)	30 µg/mL (≈ 82.3 µM)	10 µg/mL (≈ 27.4 µM)	30 µg/mL (≈ 82.3 µM)	30 µg/mL (≈ 82.3 µM)	3 µg/mL (≈ 8.23 µM)	0.3 µg/mL (≈ 0.823 µM)	3 µg/mL (≈ 8.23 µM)	30 µg/mL (≈ 82.3 µM)	30 µg/mL (≈ 82.3 µM)	1 µg/mL (≈ 2.74 µM)	100 µg/mL (≈ 274 µM)	10 µg/mL (≈ 27.4 µM)	0.3 µg/mL (≈ 0.823 µM)	10 µg/mL (≈ 27.4 µM)	3 µg/mL (≈ 8.23 µM)	410 µM	
Cc1cc(N2CCOCC2)nc2cc(Cc3cnc(N)nc3N)ccc12		3 µg/mL (≈ 8.56 µM)	> 100 µg/mL	10000 µg/mL (≈ 28500 µM)	300 µg/mL (≈ 856 µM)	300 µg/mL (≈ 856 µM)	1000 µg/mL (≈ 2850 µM)	300 µg/mL (≈ 856 µM)	3 µg/mL (≈ 8.56 µM)	30 µg/mL (≈ 85.6 µM)	10 µg/mL (≈ 28.5 µM)	1000 µg/mL (≈ 2850 µM)	> 30 µg/mL	10 µg/mL (≈ 28.5 µM)	> 10 µg/mL	300 µg/mL (≈ 856 µM)	3 µg/mL (≈ 8.56 µM)	100 µg/mL (≈ 285 µM)	> 100 µg/mL	16 µM	
COc1cc(C)nc2c(OC)cc(Cc3cnc(N)nc3N)cc12		1 µg/mL (≈ 3.07 µM)	3 µg/mL (≈ 9.22 µM)	10 µg/mL (≈ 30.7 µM)	10 µg/mL (≈ 30.7 µM)	10 µg/mL (≈ 30.7 µM)	3 µg/mL (≈ 9.22 µM)	3 µg/mL (≈ 9.22 µM)	3 µg/mL (≈ 9.22 µM)	1 µg/mL (≈ 3.07 µM)	1 µg/mL (≈ 3.07 µM)	3 µg/mL (≈ 9.22 µM)	10 µg/mL (≈ 30.7 µM)	0.3 µg/mL (≈ 0.922 µM)	3 µg/mL (≈ 9.22 µM)	3 µg/mL (≈ 9.22 µM)	0.3 µg/mL (≈ 0.922 µM)	3 µg/mL (≈ 9.22 µM)	10 µg/mL (≈ 30.7 µM)	49 µM	
Cc1cc(N(C)C)nc2c(C)cc(Cc3cnc(N)nc3N)cc12		1 µg/mL (≈ 3.1 µM)	10 µg/mL (≈ 31 µM)	3 µg/mL (≈ 9.3 µM)	10 µg/mL (≈ 31 µM)	3 µg/mL (≈ 9.3 µM)	10 µg/mL (≈ 31 µM)	10 µg/mL (≈ 31 µM)	3 µg/mL (≈ 9.3 µM)	1 µg/mL (≈ 3.1 µM)	1 µg/mL (≈ 3.1 µM)	10 µg/mL (≈ 31 µM)	10 µg/mL (≈ 31 µM)	3 µg/mL (≈ 9.3 µM)	10 µg/mL (≈ 31 µM)	3 µg/mL (≈ 9.3 µM)	1 µg/mL (≈ 3.1 µM)	10 µg/mL (≈ 31 µM)	30 µg/mL (≈ 93 µM)	280 µM	
COc1cc(Br)cc2c(N(C)C)cc(C)nc12	8.18																				
COc1cc(Cc2cnc(N)nc2N)cc2c(N(C)C)cc(C)nc12		100 µg/mL (≈ 295 µM)	> 100 µg/mL	100 µg/mL (≈ 295 µM)	300 µg/mL (≈ 886 µM)	> 300 µg/mL	100 µg/mL (≈ 295 µM)	> 10 µg/mL	100 µg/mL (≈ 295 µM)	30 µg/mL (≈ 88.6 µM)	10 µg/mL (≈ 29.5 µM)	30 µg/mL (≈ 88.6 µM)	> 30 µg/mL	10 µg/mL (≈ 29.5 µM)	> 300 µg/mL	100 µg/mL (≈ 295 µM)	30 µg/mL (≈ 88.6 µM)	> 300 µg/mL	30 µg/mL (≈ 88.6 µM)	70 µM	
Cc1cc(N(C)C)nc2ccc(Br)cc12	7.34																				
Brc1ccc2ncccc2c1																					pKa [5]: 3.91
COc1cc(C)c2cc(Cc3cnc(N)nc3N)cc(C)c2n1		1 µg/mL (≈ 3.23 µM)	30 µg/mL (≈ 97 µM)	10 µg/mL (≈ 32.3 µM)	30 µg/mL (≈ 97 µM)	10 µg/mL (≈ 32.3 µM)	30 µg/mL (≈ 97 µM)	10 µg/mL (≈ 32.3 µM)	3 µg/mL (≈ 9.7 µM)	1 µg/mL (≈ 3.23 µM)	3 µg/mL (≈ 9.7 µM)	30 µg/mL (≈ 97 µM)	10 µg/mL (≈ 32.3 µM)	3 µg/mL (≈ 9.7 µM)	10 µg/mL (≈ 32.3 µM)	10 µg/mL (≈ 32.3 µM)	1 µg/mL (≈ 3.23 µM)	30 µg/mL (≈ 97 µM)	100 µg/mL (≈ 323 µM)	62 µM	
COc1cc(C)c2cc(Br)cc(C)c2n1	2.96																				
Nc1ccnc2ccccc12 [QUINOLIN-4-AMINE]																					pKa [5]: 9.13
